Assays:
[1] = Inhibition of mouse splenocytes-derived CD4+ Th17 cell differentiation assessed as reduction in IL-17 production at 0.3 uM by flow cytometry relative to control; format: functional
Summary of the method: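 CD4+ T cells were taken from mouse splenocytes by negative selection and skewed to Th17 over 4 days with anti-CD3 0.25 μg/mL, anti-CD28 1 μg/mL, anti-IFN-γ and anti-IL-4 2 μg/mL each, TGF-β 5 ng/mL and IL-6 20 ng/mL. Compound or DMSO was added on day 0. IL-17+ CD4+ cells were measured by intracellular staining and flow cytometry.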

[2] = Intrinsic clearance in mouse liver microsomes; format: ADME, microsome
[3] = target: T1, Nuclear receptor ROR-gamma (Homo sapiens, UniProt P51449); assay: Inverse agonist activity at APC-labeled RORgammat LBD (unknown origin) assessed as inhibition of N-(2-chloro-6-fluorobenzyl)-N-((20-methoxy-[1,10-biphenyl]-4-yl)methyl)benzenesulfonamide -induced co-activator europium-labeled SRC1 peptide recruitment after 1 hr by LANCE-FRET assay
T1 sequence (P51449 whole entry): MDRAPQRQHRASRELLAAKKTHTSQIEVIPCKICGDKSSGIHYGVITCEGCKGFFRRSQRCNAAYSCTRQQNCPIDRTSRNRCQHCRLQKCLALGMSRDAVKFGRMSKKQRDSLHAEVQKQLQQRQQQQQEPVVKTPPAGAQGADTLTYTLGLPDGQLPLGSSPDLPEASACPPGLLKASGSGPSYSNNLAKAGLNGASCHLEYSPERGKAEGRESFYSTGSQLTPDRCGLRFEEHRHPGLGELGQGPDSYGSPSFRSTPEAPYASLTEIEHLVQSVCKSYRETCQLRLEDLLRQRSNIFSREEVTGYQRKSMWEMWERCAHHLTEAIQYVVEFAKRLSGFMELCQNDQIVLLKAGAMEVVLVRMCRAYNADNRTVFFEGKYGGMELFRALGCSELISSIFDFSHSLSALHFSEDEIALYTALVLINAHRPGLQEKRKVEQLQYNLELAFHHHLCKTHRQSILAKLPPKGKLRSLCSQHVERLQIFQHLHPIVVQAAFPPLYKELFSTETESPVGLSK

[4] = target: T2, Nuclear receptor ROR-gamma (Homo sapiens) (UniProt P51449); assay: Agonist activity at APC-labeled RORgammat LBD (unknown origin) assessed as co-activator europium-labeled SRC1 peptide recruitment after 1 hr by LANCE-FRET assay relative to control
T2 sequence (whole entry): T1 sequence (P51449 whole entry)

| SMILES | IC50 ([3]; read-out: IC50) [nM] | also measured |
| --- | --- | --- |
| CCn1c2ccc(Cl)cc2c2cc(C(=O)NCc3ccc(S(=O)(=O)CC)cc3)ccc21 | 58.5 | inhibition at 0.3 µM [1]: 58.8%; CLint [2]: 0.197 mL/min/g |
| CCn1c2ccccc2c2cc(C(=O)NCc3ccc(S(=O)(=O)NC)cc3)ccc21 | 313 | – |
| CCCn1c2ccccc2c2cc(C(=O)NCc3ccc(S(=O)(=O)CC)cc3)ccc21 | 138 | – |
| CCn1c2c(c3cc(C(=O)NCc4ccc(S(=O)(=O)CC)cc4)ccc31)CCC2 | 1320 | – |
| CCn1c2ccccc2c2cc(C(=O)NCc3ccc(S(=O)(=O)CC)cc3)ccc21 | 167 | inhibition at 0.3 µM [1]: 40%; CLint [2]: 0.305 mL/min/g |
| CCn1c2ccccc2c2cc(C(=O)NCc3ccc(S(C)(=O)=O)cc3)ccc21 | 1100 | – |
| CCn1c(C)c(C)c2cc(C(=O)NCc3ccc(S(=O)(=O)CC)cc3)ccc21 | 914 | – |
| CCS(=O)(=O)c1ccc(CNC(=O)c2ccc3c(c2)c2ccccc2n3CC2CCCCC2)cc1 | 33.5 | Emax [4]: 54% |
| CCn1c2c(c3cc(C(=O)NCc4ccc(S(=O)(=O)CC)cc4)ccc31)CCCC2 | 426 | – |
| CCS(=O)(=O)c1ccc(CNC(=O)c2ccc3c(c2)c2ccccc2n3C(C)C)cc1 | 358 | – |
| CCn1c2ccccc2c2cc(NC(=O)CNC(=O)Cc3ccc(S(=O)(=O)CC)cc3)ccc21 | 7670 | – |
| CCn1c2ccc(C)cc2c2cc(C(=O)NCc3ccc(S(=O)(=O)CC)cc3)ccc21 | 47.8 | inhibition at 0.3 µM [1]: 43.6%; CLint [2]: 0.368 mL/min/g |
| CCn1c2ccccc2c2cc(C(=O)NCc3ccc(S(=O)(=O)CC)cn3)ccc21 | 1220 | – |
| CCn1c2ccc(C(=O)NCc3ccc(S(=O)(=O)CC)cc3)cc2c2ncccc21 | 3000 | – |
| CCS(=O)(=O)c1ccc(CNC(=O)c2ccc3c(c2)c2ccccc2n3C)cc1 | 566 | – |
| CCS(=O)(=O)c1ccc(CNC(=O)c2ccc3c(c2)c2ccccc2n3CC(C)C)cc1 | 69.6 | – |
| CCS(=O)(=O)c1ccc(CNC(=O)c2ccc3[nH]c4ccccc4c3c2)cc1 | 5400 | – |
| CCS(=O)(=O)c1ccc(CNC(=O)c2ccc3c(c2)c2ccccc2n3CC2CCC2)cc1 | 54.9 | – |
| CCn1c2ccc(F)cc2c2cc(C(=O)NCc3ccc(S(=O)(=O)CC)cc3)ccc21 | 156 | inhibition at 0.3 µM [1]: 45.9%; CLint [2]: 0.348 mL/min/g |
| CCS(=O)(=O)c1ccc(CNC(=O)c2ccc3c(c2)c2ccccc2n3CC2CC2)cc1 | 81.9 | – |
| CCCS(=O)(=O)c1ccc(CNC(=O)c2ccc3c(c2)c2ccccc2n3CC)cc1 | 1450 | – |
| CCn1c2ccccc2c2cc(NC(=O)NCc3ccc(S(=O)(=O)CC)cc3)ccc21 | 16200 | – |
| CCn1ccc2cc(C(=O)NCc3ccc(S(=O)(=O)CC)cc3)ccc21 | 5160 | – |
| CCn1c2ccccc2c2cc(C(=O)NCC(C)NC(=O)Cc3ccc(S(=O)(=O)CC)cc3)ccc21 (centres undefined) | – | IC50 [3]: Not Active |
| CCn1c2ccccc2c2cc(NC(=O)Cc3ccc(S(=O)(=O)CC)cc3)ccc21 | 170 | – |

— ChEMBL document CHEMBL4196040, “Discovery of carbazole carboxamides as novel RORγt inverse agonists” (Eur J Med Chem, 2018)
